{"data": "Measurements gathered from unrelated publications"}
{"Structure (SMILES)": "CC(C)[C@@H]1NC(=O)[C@@H](CCCCN)NC(=O)[C@H]([C@@H](C)O)NC(=O)[C@@H](CCCCN)NC(=O)[C@H](Cc2ccccc2)NC(=O)[C@@H](Cc2ccccc2)NC1=O", "test": "haemolysis", "system": "human", "conditions": "100 µM", "quantity": "haemolysis", "result": "< 10%"}
{"Structure (SMILES)": "Cc1cc(S(=O)(=O)NC2CC(N3CC[C@@H](OC4CN(c5cccc6c5n(C)c(=O)n6C5CCC(=O)NC5=O)C4)[C@H](F)C3)C2)ccc1Nc1ncc(C(F)(F)F)c(N2CCC[C@](C)(O)C2)n1 (stereo partly shown)", "system": "rat, plasma", "conditions": "intravenous, 2 mg/kg", "quantity": "clearance", "result": "4.92 L/h/kg"}
{"Structure (SMILES)": "CCCCCCCCNC(C)C(O)c1ccc(SC(C)C)cc1 (stereo not shown)", "test": "haemolysis", "system": "human", "conditions": "50 µM, 3 h", "quantity": "haemolysis", "result": "> 18%"}
{"Structure (SMILES)": "CC(C)[C@@H]1NC(=O)[C@@H](CCCNC(=N)N)NC(=O)[C@H](C)NC(=O)[C@@H](CCCN)NC(=O)[C@H](Cc2ccccc2)NC(=O)[C@@H](Cc2ccccc2)NC1=O", "test": "haemolysis", "system": "human", "conditions": "100 µM", "quantity": "haemolysis", "result": "< 10%"}
{"Structure (SMILES)": "CNS(=O)(=O)c1ccc(Nc2ncc(C(F)(F)F)c(N3CCC(C)(O)CC3)n2)c(C)c1", "system": "rat, plasma", "conditions": "intravenous, 2 mg/kg", "quantity": "clearance", "result": "3.12 L/h/kg"}
{"Structure (SMILES)": "CSc1ccccc1C(=O)NCCn1cc(C(=O)NCc2cccc(C)n2)c(=O)c2cc3c(cc21)OC(F)(F)O3", "target or system": "Cytochrome P450 2B6 (CYP2B6, Homo sapiens, UniProt P20813)", "test": "enzyme activity, inhibitor", "system": "human, liver microsomes", "conditions": "20 min, without NADPH, with preincubation", "quantity": "IC50", "result": "> 100 µM"}
{"Structure (SMILES)": "c1ccc(COc2ccc(Nc3ccc4ncc(OCC5CCNCC5)nc4c3)cc2)cc1", "target or system": "HeLa", "test": "cell growth or viability, XTT", "conditions": "7 days", "quantity": "EC50", "result": "> 30 µM"}
{"Structure (SMILES)": "C[C@H]1CN(CC2CCN(c3ccc(C4CCC(=O)NC4=O)cc3F)CC2)CC[C@H]1NS(=O)(=O)c1ccc(Nc2ncc(C(F)(F)F)c(N3CCC[C@](C)(O)C3)n2)c(F)c1 (stereo partly shown)", "system": "rat, plasma", "conditions": "intravenous, 2 mg/kg", "quantity": "clearance", "result": "1.14 L/h/kg"}
{"Structure (SMILES)": "CC(C)n1ncc2c(C(=O)NCC3(C)CNC3)cc(C3CC3)nc21", "target or system": "HeLa", "test": "cell growth or viability, neutral red", "conditions": "1 µM", "quantity": "viability", "result": "104%"}
{"Structure (SMILES)": "Cc1cc(S(=O)(=O)N[C@H]2CC[C@H](CN3CCN(c4ccc(C5CCC(=O)NC5=O)c(Cl)c4)CC3)CC2)ccc1Nc1ncc(C(F)(F)F)c(N2CCC[C@](C)(O)C2)n1 (stereo partly shown)", "system": "rat, plasma", "conditions": "intravenous, 2 mg/kg", "quantity": "clearance", "result": "0.9 L/h/kg"}
{"Structure (SMILES)": "c1ccc(Oc2ccc(Nc3ccc4ncc(OCC5CCNCC5)nc4c3)cc2)cc1", "target or system": "HeLa", "test": "cell growth or viability, XTT", "conditions": "7 days", "quantity": "EC50", "result": "20.9 µM"}
{"Structure (SMILES)": "CC(C)[C@@H]1NC(=O)[C@@H](CCCCN)NC(=O)[C@H]([C@@H](C)O)NC(=O)[C@@H](CCCN)NC(=O)[C@H](Cc2ccccc2)NC(=O)[C@@H](Cc2ccccc2)NC1=O", "test": "haemolysis", "system": "human", "conditions": "100 µM", "quantity": "haemolysis", "result": "< 10%"}
{"Structure (SMILES)": "CCCCCCCCCCCCCCCCCC(=O)O", "target or system": "HeLa", "test": "cell growth or viability, MTT", "conditions": "48 h", "quantity": "CC50", "result": "90.6 mg/L"}
